Test results published in paper PMC12552610 (Nature Communications, 2025).

Target: Aβ (AD brain homogenates) (Homo sapiens, UniProt P05067)
Assay: Competition of PiB against [3H]ACI-Aβ ref on AD brain homogenates
Assay type: binding
Summary of the method: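 Insoluble AD brain fraction prepared by high-salt, Triton X-100 and sucrose ultracentrifugation steps. Competitor serially diluted from 2000 nM to 0.14 nM against tritiated Aβ reference ligand at 15 nM. Run in 50 mM Tris pH 7.5, 0.9% NaCl, 0.1% BSA for 2 h at RT, in duplicate. Samples vacuum-filtered on GF/C, washed five times with ice-cold Tris, then scintillation-counted.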

Sequence of Aβ (AD brain homogenates) (P05067 672-713): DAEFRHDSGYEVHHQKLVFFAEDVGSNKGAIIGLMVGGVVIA

displacement of Aβ ref cmpd: can be displaced by it
SMILES: CNc1ccc(-c2nc3ccc(O)cc3s2)cc1 [Pittsburg compound B, 2-(4-(Methylamino)phenyl)benzo[d]thiazol-6-ol]
